Assays:
Hs-578T = assay: Growth inhibition of human Hs 578T cells assessed as cell growth at 10^-5 M incubated for 48 hrs by sulforhodamine B assay relative to control; type: functional; settings: read-out: Activity
MDA-MB-468 = assay: Growth inhibition of human MDA-MB-468 cells assessed as cell growth at 10^-7 M incubated for 48 hrs by sulforhodamine B assay relative to control; type: functional; settings: MDA-MB-468, 48 h, read-out: Activity
HCT-116 = assay: Growth inhibition of human HCT116 cells assessed as cell growth at 10^-4 M incubated for 48 hrs by sulforhodamine B assay relative to control; type: functional; settings: HCT-116, 48 h, read-out: Activity
A549 [1] = assay: Growth inhibition of human A549/ATCC cells assessed as cell growth at 10^-6 M incubated for 48 hrs by sulforhodamine B assay relative to control; type: functional; settings: A549, 48 h, read-out: Activity
HL-60(TB) [2] = assay: Growth inhibition of human HL-60(TB) cells assessed as cell growth at 10^-6 M incubated for 48 hrs by sulforhodamine B assay relative to control; type: functional; settings: HL-60, 48 h, read-out: Activity
U-251 = assay: Cytotoxicity against human U251 cells after 48 hrs by SRB assay; type: functional; settings: U-251, 48 h
OVCAR-3 [3] = assay: Growth inhibition of human OVCAR3 cells assessed as cell growth at 10^-7 M incubated for 48 hrs by sulforhodamine B assay relative to control; type: functional; settings: OVCAR-3, 48 h, read-out: Activity
OVCAR-4 = assay: Cytotoxicity against human OVCAR4 cells after 48 hrs by SRB assay; type: functional; settings: OVCAR-4, 48 h
RXF 393 = assay: Growth inhibition of human RXF393 cells assessed as cell growth at 10^-6 M incubated for 48 hrs by sulforhodamine B assay relative to control; type: functional; settings: RXF 393, 48 h, read-out: Activity
SF-295 = assay: Cytotoxicity against human SF295 cells after 48 hrs by SRB assay; type: functional; settings: SF-295, 48 h
OVCAR-3 [4] = assay: Growth inhibition of human OVCAR3 cells assessed as cell growth at 10^-6 M incubated for 48 hrs by sulforhodamine B assay relative to control; type: functional; settings: OVCAR-3, 48 h, read-out: Activity
K562 = assay: Cytotoxicity against human K562 cells after 48 hrs by SRB assay; type: functional; settings: K562, 48 h
SW-620 [5] = assay: Growth inhibition of human SW620 cells assessed as cell growth at 10^-4 M incubated for 48 hrs by sulforhodamine B assay relative to control; type: functional; settings: SW-620, 48 h, read-out: Activity
SW-620 [6] = assay: Cytotoxicity against human SW620 cells after 48 hrs by SRB assay; type: functional; settings: SW-620, 48 h
HOP-92 [7] = assay: Cytotoxicity against human HOP92 cells after 48 hrs by SRB assay; type: functional; settings: HOP-92, 48 h
Malme-3M = assay: Growth inhibition of human MALME-3M cells assessed as cell growth at 10^-8 M incubated for 48 hrs by sulforhodamine B assay relative to control; type: functional; settings: read-out: Activity
A549 [8] = assay: Growth inhibition of human A549/ATCC cells assessed as cell growth at 10^-8 M incubated for 48 hrs by sulforhodamine B assay relative to control; type: functional; settings: A549, 48 h, read-out: Activity
SK-OV-3 = assay: Cytotoxicity against human SKOV3 cells after 48 hrs by SRB assay; type: functional; settings: SK-OV-3, 48 h
[9] = Antiproliferative activity against HELF cells after 4 days by Coulter counter method; type: cell-based; settings: Homo sapiens, 96 h
HL-60(TB) [10] = assay: Growth inhibition of human HL-60(TB) cells assessed as cell growth at 10^-7 M incubated for 48 hrs by sulforhodamine B assay relative to control; type: functional; settings: HL-60, 48 h, read-out: Activity
HOP-62 = assay: Growth inhibition of human HOP62 cells assessed as cell growth at 10^-7 M incubated for 48 hrs by sulforhodamine B assay relative to control; type: functional; settings: HOP-62, 48 h, read-out: Activity
CCRF-CEM = assay: Antiproliferative activity against human CEM cells after 72 hrs by Coulter counter method; type: functional, cell-based
How it was run: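 Cell count assay in 96-well microtiter plates; (5–7.5) × 10⁴ tumor cells per well plus test compound. Cells proliferated at 37 °C in humidified CO₂-controlled atmosphere, 48 h for murine leukemia L1210, 72 h for human lymphocytic CEM and cervix carcinoma HeLa. Counted by Coulter counter; IC₅₀ is the concentration that inhibits proliferation by 50%.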

HT-29 = assay: Cytotoxicity against human HT-29 cells after 48 hrs by SRB assay; type: functional; settings: HT-29, 48 h
UACC-62 = assay: Cytotoxicity against human UACC62 cells after 48 hrs by SRB assay; type: functional; settings: UACC-62, 48 h
UACC-257 [11] = assay: Cytotoxicity against human UACC257 cells after 48 hrs by SRB assay; type: functional; settings: UACC-257, 48 h
UACC-257 [12] = assay: Growth inhibition of human UACC257 cells assessed as cell growth at 10^-6 M incubated for 48 hrs by sulforhodamine B assay relative to control; type: functional; settings: UACC-257, 48 h, read-out: Activity
OVCAR-5 = assay: Growth inhibition of human OVCAR5 cells assessed as cell growth at 10^-4 M incubated for 48 hrs by sulforhodamine B assay relative to control; type: functional; settings: OVCAR-5, 48 h, read-out: Activity
ACHN = assay: Growth inhibition of human ACHN cells assessed as cell growth at 10^-5 M incubated for 48 hrs by sulforhodamine B assay relative to control; type: functional; settings: read-out: Activity
HOP-92 [13] = assay: Growth inhibition of human HOP92 cells assessed as cell growth at 10^-7 M incubated for 48 hrs by sulforhodamine B assay relative to control; type: functional; settings: HOP-92, 48 h, read-out: Activity
SN12C = assay: Growth inhibition of human SN12C cells assessed as cell growth at 10^-8 M incubated for 48 hrs by sulforhodamine B assay relative to control; type: functional; settings: read-out: Activity
KM12 = assay: Growth inhibition of human KM12 cells assessed as cell growth at 10^-7 M incubated for 48 hrs by sulforhodamine B assay relative to control; type: functional; settings: KM12, 48 h, read-out: Activity
[14] = read-out: pLC50 (the source's name) (converted)
[15] = read-out: LC50 (the source's name)

Q: With `C#C[C@@]1(O)[C@@H](CO)O[C@@H](n2cc(F)c3c(N)ncnc32)[C@@H]1O` as the compound, how does the growth at 10 µM (Hs-578T) read?
A: 18%

Q: What about the growth at 0.1 µM (MDA-MB-468) of the same compound?
A: 84%

Q: What about the growth at 100 µM (HCT-116) of the same compound?
A: 1%

Q: And the growth at 1 µM (A549 [1])?
A: 19%

Q: And the growth at 1 µM (HL-60(TB) [2])?
A: 20%

Q: And the GI50 (U-251; read-out: GI50)?
A: 631 nM

Q: What about the TGI (U-251; read-out: TGI) of the same compound?
A: 11600 nM

Q: What about the GI50 (U-251; read-out: pGI50 (converted)) of the same compound?
A: 631 nM

Q: What about the CC50 (U-251; [14]) of the same compound?
A: > 100000 nM

Q: What about the TGI (U-251; read-out: pTGI (converted)) of the same compound?
A: 11700 nM

Q: And the growth at 0.1 µM (OVCAR-3 [3])?
A: 107%

Q: And the TGI (OVCAR-4; read-out: TGI)?
A: 8670 nM

Q: And the GI50 (OVCAR-4; read-out: pGI50 (converted))?
A: 1000 nM

Q: What about the CC50 (OVCAR-4; [14]) of the same compound?
A: > 100000 nM

Q: What about the TGI (OVCAR-4; read-out: pTGI (converted)) of the same compound?
A: 8710 nM

Q: And the growth at 1 µM (RXF 393)?
A: 42%

Q: And the TGI (SF-295; read-out: TGI)?
A: 2330 nM

Q: What about the GI50 (SF-295; read-out: pGI50 (converted)) of the same compound?
A: 646 nM

Q: What about the CC50 (SF-295; [14]) of the same compound?
A: 6760 nM

Q: And the TGI (SF-295; read-out: pTGI (converted))?
A: 2340 nM

Q: What about the growth at 1 µM (OVCAR-3 [4]) of the same compound?
A: 52%

Q: What about the CC50 (K562; [15]) of the same compound?
A: > 100000 nM

Q: What about the TGI (K562; read-out: TGI) of the same compound?
A: > 100000 nM

Q: And the GI50 (K562; read-out: pGI50 (converted))?
A: 288 nM

Q: And the TGI (K562; read-out: pTGI)?
A: > 100000 nM

Q: And the growth at 100 µM (SW-620 [5])?
A: -23%

Q: And the CC50 (SW-620 [6]; [15])?
A: > 100000 nM

Q: What about the TGI (SW-620 [6]; read-out: TGI) of the same compound?
A: 2900 nM

Q: What about the GI50 (SW-620 [6]; read-out: pGI50 (converted)) of the same compound?
A: 158 nM

Q: And the TGI (SW-620 [6]; read-out: pTGI (converted))?
A: 2880 nM

Q: And the CC50 (HOP-92 [7]; [15])?
A: > 100000 nM

Q: And the GI50 (HOP-92 [7]; read-out: pGI50 (converted))?
A: 38 nM

Q: What about the growth at 0.01 µM (Malme-3M) of the same compound?
A: 103%

Q: And the growth at 0.01 µM (A549 [8])?
A: 93%

Q: What about the CC50 (SK-OV-3; [15]) of the same compound?
A: > 100000 nM

Q: And the TGI (SK-OV-3; read-out: TGI)?
A: 2090 nM

Q: And the GI50 (SK-OV-3; read-out: pGI50 (converted))?
A: 288 nM

Q: And the TGI (SK-OV-3; read-out: pTGI (converted))?
A: 2090 nM

Q: And the IC50 [9]?
A: 76 nM

Q: What about the growth at 0.1 µM (HL-60(TB) [10]) of the same compound?
A: 103%

Q: What about the growth at 0.1 µM (HOP-62) of the same compound?
A: 101%

Q: What about the IC50 (CCRF-CEM) of the same compound?
A: 160 nM

Q: And the TGI (HT-29; read-out: TGI)?
A: > 100000 nM

Q: What about the GI50 (HT-29; read-out: pGI50 (converted)) of the same compound?
A: 209 nM

Q: And the CC50 (HT-29; [14])?
A: > 100000 nM

Q: What about the TGI (HT-29; read-out: pTGI (converted)) of the same compound?
A: > 100000 nM

Q: And the TGI (UACC-62; read-out: TGI)?
A: 1470 nM

Q: And the GI50 (UACC-62; read-out: pGI50 (converted))?
A: 331 nM

Q: What about the CC50 (UACC-62; [14]) of the same compound?
A: 7240 nM

Q: And the TGI (UACC-62; read-out: pTGI (converted))?
A: 1480 nM

Q: And the CC50 (UACC-257 [11]; [15])?
A: > 100000 nM

Q: And the TGI (UACC-257 [11]; read-out: TGI)?
A: 4640 nM

Q: And the GI50 (UACC-257 [11]; read-out: pGI50 (converted))?
A: 490 nM

Q: And the TGI (UACC-257 [11]; read-out: pTGI (converted))?
A: 4680 nM

Q: And the growth at 1 µM (UACC-257 [12])?
A: 34%

Q: What about the growth at 100 µM (OVCAR-5) of the same compound?
A: 7%

Q: And the growth at 10 µM (ACHN)?
A: 2%

Q: What about the growth at 0.1 µM (HOP-92 [13]) of the same compound?
A: -1%

Q: What about the growth at 0.01 µM (SN12C) of the same compound?
A: 94%

Q: What about the growth at 0.1 µM (KM12) of the same compound?
A: 85%
